# Data published in ChEMBL document CHEMBL1649465, “In vitro activity of ceftaroline alone and in combination against clinical isolates of resistant gram-negative pathogens, including beta-lactamase-producing Enterobacteriaceae and Pseudomonas aeruginosa” (2009).
# Calls of active or inactive are those of the source. The calls are words filed in the database; no cut-off is given here.
# What was measured:
# [1] = system: Klebsiella pneumoniae; assay: Antimicrobial activity against ESBL-producing Klebsiella pneumoniae by broth microdilution method; assay type: functional
# [2] = system: Klebsiella pneumoniae; assay: Antimicrobial activity against Klebsiella pneumoniae isolate 5436 by broth microdilution method; assay type: functional
# [3] = system: Pseudomonas aeruginosa; assay: Antimicrobial activity against Pseudomonas aeruginosa isolate 1019 by broth microdilution method; assay type: functional
# [4] = system: Escherichia coli; assay: Bactericidal activity against Escherichia coli isolate 5401 at 1/4 times MIC after 24 hrs by time kill analysis; assay type: functional, organism-based
# How it was run: (§1)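 Duplicate time-kill assays in 2-ml cultures of Mg/Ca-supplemented Mueller-Hinton broth. […] Samples taken at 0, 1, 2, 4, 8 and 24 h, serially diluted in cold 0.9% NaCl and spiral-plated for colony counts. Detection limit 2 log10 CFU/ml. Reported as decrease in log10 CFU/ml (mean ± SD).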
# [5] = system: Pseudomonas aeruginosa; assay: Bactericidal activity against Pseudomonas aeruginosa isolate 796 at 1/4 times MIC after 24 hrs by time kill analysis; assay type: functional, organism-based
# How it was run: (§2)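 Duplicate 24-h time-kill of the drug combination, each agent at one-fourth its MIC. […] Counts were taken by spiral plating after dilution in cold saline.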
# [6] = system: Enterobacter cloacae; assay: Antimicrobial activity against Enterobacter cloacae isolate 4073 by broth microdilution method; assay type: functional
# [7] = system: Enterobacter cloacae; assay: Antimicrobial activity against Enterobacter cloacae isolate 5420 by broth microdilution method; assay type: functional
# [8] = system: Pseudomonas aeruginosa; assay: Bactericidal activity against Pseudomonas aeruginosa isolate 956 at 1/4 times MIC after 24 hrs by time kill analysis; assay type: functional, organism-based; how it was run: as §2
# [9] = system: Pseudomonas aeruginosa; assay: Antimicrobial activity against Pseudomonas aeruginosa isolate 796 by broth microdilution method; assay type: functional
# [10] = system: Pseudomonas aeruginosa; assay: Bactericidal activity against Pseudomonas aeruginosa isolate 1037 at 1/4 times MIC after 24 hrs by time kill analysis; assay type: functional, organism-based; how it was run: as §2
# [11] = system: Pseudomonas aeruginosa; assay: Antimicrobial activity against Pseudomonas aeruginosa by broth microdilution method; assay type: functional
# [12] = system: Klebsiella pneumoniae; assay: Antimicrobial activity against Klebsiella pneumoniae isolate 5427 by broth microdilution method; assay type: functional
# [13] = system: Enterobacter cloacae; assay: Antimicrobial activity against […] Enterobacter cloacae by broth microdilution method; assay type: functional
# [14] = system: Pseudomonas aeruginosa; assay: Antimicrobial activity against Pseudomonas aeruginosa isolate 956 by broth microdilution method; assay type: functional
# [15] = system: Escherichia coli; assay: Antimicrobial activity against ESBL-producing Escherichia coli by broth microdilution method; assay type: functional
# [16] = system: Pseudomonas aeruginosa; assay: Antimicrobial activity against Pseudomonas aeruginosa isolate 1037 by broth microdilution method; assay type: functional
# [17] = system: Klebsiella pneumoniae; assay: Bactericidal activity against Klebsiella pneumoniae isolate 5427 at 1/4 times MIC after 24 hrs by time kill analysis; assay type: functional, organism-based; how it was run: as §1
# [18] = system: Pseudomonas aeruginosa; assay: Bactericidal activity against Pseudomonas aeruginosa isolate 1019 at 1/4 times MIC after 24 hrs by time kill analysis; assay type: functional, organism-based; how it was run: as §2
# [19] = system: Escherichia coli; assay: Bactericidal activity against Escherichia coli isolate 5411 at 1/4 times MIC after 24 hrs by time kill analysis; assay type: functional, organism-based; how it was run: as §1
# [20] = system: Escherichia coli; assay: Antimicrobial activity against Escherichia coli isolate 5401 by broth microdilution method; assay type: functional
# [21] = system: Escherichia coli; assay: Antimicrobial activity against Escherichia coli isolate 5411 by broth microdilution method; assay type: functional
# [22] = system: Klebsiella pneumoniae; assay: Bactericidal activity against Klebsiella pneumoniae isolate 5436 at 1/4 times MIC after 24 hrs by time kill analysis; assay type: functional, organism-based; how it was run: as §2
structure (smiles),measurement,setting,value
NCC[C@H](O)C(=O)N[C@@H]1C[C@H](N)[C@@H](O[C@H]2O[C@H](CN)[C@@H](O)[C@H](O)[C@H]2O)[C@H](O)[C@H]1O[C@H]1O[C@H](CO)[C@@H](O)[C@H](N)[C@H]1O [AMIKACIN],MBC,[1],1 µg/mL
same,MIC,[1],1 µg/mL
same,MBC,[2],2 µg/mL
same,MIC,[2],1 µg/mL
same,MBC,[3],4 µg/mL
same,MIC,[3],4 µg/mL
same,inhibition,[4],inactive
same,inhibition,[5],inactive
same,MBC,[6],8 µg/mL
same,MIC,[6],1 µg/mL
same,MBC,[7],2 µg/mL
same,MIC,[7],1 µg/mL
same,inhibition,[8],inactive
same,MBC,[9],32 µg/mL
same,MIC,[9],16 µg/mL
same,inhibition,[10],inactive
same,MBC,[11],2 µg/mL
same,MIC,[11],2 µg/mL
same,MBC,[12],2 µg/mL
same,MIC,[12],2 µg/mL
same,MBC,[13],1 µg/mL
same,MIC,[13],0.5 µg/mL
same,MBC,[14],64 µg/mL
same,MIC,[14],4 µg/mL
same,MBC,[15],4 µg/mL
same,MIC,[15],1 µg/mL
same,MBC,[16],4 µg/mL
same,MIC,[16],2 µg/mL
same,inhibition,[17],inactive
same,inhibition,[18],inactive
same,inhibition,[19],inactive
same,MBC,[20],4 µg/mL
same,MIC,[20],2 µg/mL
same,MBC,[21],16 µg/mL
same,MIC,[21],8 µg/mL
same,inhibition,[22],inactive
CO/N=C(\C(=O)N[C@@H]1C(=O)N2C(C(=O)[O-])=C(C[N+]3(C)CCCC3)CS[C@H]12)c1csc(N)n1,inhibition,[4],inactive
same,inhibition,[5],inactive
same,inhibition,[8],inactive
same,MIC,[9],8 µg/mL
same,inhibition,[10],inactive
same,MBC,[12],1 µg/mL
same,MIC,[12],0.5 µg/mL
same,MBC,[15],0.25 µg/mL
same,inhibition,[17],inactive
same,inhibition,[18],inactive
same,inhibition,[19],inactive
same,MBC,[20],4 µg/mL
same,MIC,[20],4 µg/mL
same,inhibition,[22],inactive
C[C@H]1[C@H](NC(=O)/C(=N\OC(C)(C)C(=O)O)c2csc(N)n2)C(=O)N1S(=O)(=O)O [AZTREONAM],MBC,[1],> 0.5 µg/mL
same,MIC,[1],> 0.25 µg/mL
same,MIC,[2],64 µg/mL
same,inhibition,[4],inactive
same,inhibition,[5],inactive
same,inhibition,[8],inactive
same,inhibition,[10],inactive
same,MBC,[12],1 µg/mL
same,MIC,[12],0.5 µg/mL
same,MIC,[14],8 µg/mL
same,MBC,[15],> 0.125 µg/mL
same,MIC,[15],> 0.125 µg/mL
same,inhibition,[17],inactive
same,inhibition,[18],inactive
same,inhibition,[19],inactive
same,MBC,[20],0.25 µg/mL
same,MIC,[20],0.25 µg/mL
same,MBC,[21],32 µg/mL
same,MIC,[21],8 µg/mL
same,inhibition,[22],inactive
CN(C)c1cc(NC(=O)CNC(C)(C)C)c(O)c2c1C[C@H]1C[C@H]3[C@H](N(C)C)C(O)=C(C(N)=O)C(=O)[C@@]3(O)C(O)=C1C2=O [TIGECYCLINE],MBC,[1],0.5 µg/mL
same,MIC,[1],0.125 µg/mL
same,MBC,[2],1 µg/mL
same,MIC,[2],0.125 µg/mL
same,MBC,[3],8 µg/mL
same,MIC,[3],2 µg/mL
same,inhibition,[4],inactive
same,inhibition,[5],inactive
same,MBC,[6],2 µg/mL
same,MIC,[6],0.5 µg/mL
same,MBC,[7],2 µg/mL
same,MIC,[7],0.5 µg/mL
same,inhibition,[8],inactive
same,MBC,[9],32 µg/mL
same,MIC,[9],32 µg/mL
same,inhibition,[10],inactive
same,MBC,[11],8 µg/mL
same,MIC,[11],2 µg/mL
same,MBC,[12],2 µg/mL
same,MIC,[12],0.5 µg/mL
same,MBC,[13],0.5 µg/mL
same,MIC,[13],0.25 µg/mL
same,MBC,[14],128 µg/mL
same,MIC,[14],16 µg/mL
same,MBC,[15],0.06 µg/mL
same,MIC,[15],0.06 µg/mL
same,MBC,[16],32 µg/mL
same,MIC,[16],8 µg/mL
same,inhibition,[17],inactive
same,inhibition,[18],inactive
same,inhibition,[19],inactive
same,MBC,[20],1 µg/mL
same,MIC,[20],0.5 µg/mL
same,MBC,[21],0.5 µg/mL
same,MIC,[21],0.125 µg/mL
same,inhibition,[22],inactive
C[C@@H](O)[C@H]1C(=O)N2C(C(=O)O)=C(S[C@@H]3CN[C@H](C(=O)N(C)C)C3)[C@H](C)[C@H]12 [MEROPENEM],MBC,[1],0.06 µg/mL
same,MIC,[1],0.03 µg/mL
same,MBC,[2],0.06 µg/mL
same,MIC,[2],0.06 µg/mL
same,MBC,[3],2 µg/mL
same,MIC,[3],1 µg/mL
same,inhibition,[4],inactive
same,inhibition,[5],inactive
same,MBC,[6],0.5 µg/mL
same,MIC,[6],0.25 µg/mL
same,MBC,[7],0.125 µg/mL
same,MIC,[7],0.125 µg/mL
same,inhibition,[8],inactive
same,MBC,[9],2 µg/mL
same,MIC,[9],1 µg/mL
same,inhibition,[10],inactive
same,MBC,[11],0.125 µg/mL
same,MIC,[11],0.125 µg/mL
same,MBC,[12],16 µg/mL
same,MIC,[12],4 µg/mL
same,MBC,[13],0.03 µg/mL
same,MIC,[13],0.03 µg/mL
same,MBC,[14],2 µg/mL
same,MIC,[14],0.25 µg/mL
same,MBC,[15],0.06 µg/mL
same,MIC,[15],0.03 µg/mL
same,MBC,[16],1 µg/mL
same,MIC,[16],0.5 µg/mL
same,inhibition,[17],inactive
same,inhibition,[18],inactive
same,inhibition,[19],inactive
same,MBC,[20],0.06 µg/mL
same,MIC,[20],0.06 µg/mL
same,MBC,[21],0.06 µg/mL
same,MIC,[21],0.06 µg/mL
same,inhibition,[22],inactive
C[C@H]1COc2c(N3CCN(C)CC3)c(F)cc3c(=O)c(C(=O)O)cn1c23.C[C@H]1COc2c(N3CCN(C)CC3)c(F)cc3c(=O)c(C(=O)O)cn1c23.O [LEVOFLOXACIN],MBC,[1],> 0.25 µg/mL
same,MIC,[1],> 0.25 µg/mL
same,MBC,[2],4 µg/mL
same,MIC,[2],4 µg/mL
same,MBC,[3],1 µg/mL
same,MIC,[3],0.5 µg/mL
same,inhibition,[4],inactive
same,inhibition,[5],inactive
same,MBC,[6],0.06 µg/mL
same,MIC,[6],0.06 µg/mL
same,MBC,[7],0.06 µg/mL
same,MIC,[7],0.06 µg/mL
same,inhibition,[8],inactive
same,MBC,[9],2 µg/mL
same,inhibition,[10],inactive
same,MBC,[11],0.5 µg/mL
same,MIC,[11],0.25 µg/mL
same,MBC,[12],2 µg/mL
same,MIC,[12],0.25 µg/mL
same,MBC,[13],0.03 µg/mL
same,MIC,[13],0.03 µg/mL
same,MBC,[14],1 µg/mL
same,MIC,[14],0.5 µg/mL
same,MBC,[15],0.06 µg/mL
same,MBC,[16],0.5 µg/mL
same,MIC,[16],0.25 µg/mL
same,inhibition,[17],inactive
same,inhibition,[18],inactive
same,inhibition,[19],inactive
same,MBC,[20],32 µg/mL
same,MIC,[20],32 µg/mL
same,MBC,[21],16 µg/mL
same,MIC,[21],8 µg/mL
same,inhibition,[22],inactive
